Assay results gathered from unrelated publications.
Lines come from different studies, so protocols differ.
Effect on: cell growth or viability

Structure (SMILES)	cell line	technique	time	IC50 [µM]
CC(=O)O[C@H]1C(=O)[C@@]2(C)[C@H]([C@H](OC(=O)c3ccccc3)[C@]3(O)C[C@H](OC(=O)[C@H](O)[C@@H](NC(=O)c4ccccc4)c4ccccc4)C(C)=C1C3(C)C)[C@]1(OC(C)=O)CO[C@@H]1C[C@@H]2O	COR-L23	SRB		0.0021
CN1CCN(CC(=O)Nc2cccc(C(=O)Nc3ccc4[nH]ncc4c3)c2)CC1	KM12	ATP luminescence	72 h	> 50
C[C@H]1O[C@@H](n2cc(F)c(=O)[nH]c2=O)[C@H](O)[C@@H]1O	Hep3B	CCK-8	48 h	13.2
Cc1cc(Nc2ncc(Cl)c(Nc3ccccc3S(=O)(=O)C(C)C)n2)c(OC(C)C)cc1C1CCNCC1	Rh41		72 h	0.35
CCCCC[C@H](O)CC(=O)CCc1ccc(O)c(OC)c1	COR-L23	SRB		199
O=C1Nc2ccc(F)cc2/C1=N/NC(=O)c1cc2ccccc2[nH]1	ZR75			> 30
O=C(Nc1ccc2[nH]ncc2c1)c1cccc(NC(=O)c2cc(C(F)(F)F)ccc2F)c1	KM12	ATP luminescence	72 h	26.8
COc1cc2nccc(Oc3ccc(NC(=O)C4(C(=O)Nc5ccc(F)cc5)CC4)cc3)c2cc1OC	Rh41		72 h	2.4
O=C(Nc1ccc(Cl)cc1)Nc1cccc(C(=O)Nc2ccc3[nH]ncc3c2)c1	KM12	ATP luminescence	72 h	> 50
O=C1NC(=NCc2cccs2)S/C1=C\c1ccc2ncccc2c1	SR			0.372
O=C1Nc2ccccc2/C1=N/NC(=O)c1cc2ccccc2[nH]1	ZR75			22.7
CC(C)C(=O)Nc1ccc([N+](=O)[O-])c(C(F)(F)F)c1	Hep3B	CCK-8	48 h	> 50
O=C(Nc1ccc2[nH]ncc2c1)c1cccc(NC(=S)Nc2cc(C(F)(F)F)cc(C(F)(F)F)c2)c1	KM12	ATP luminescence	72 h	19.6
CCCCC(C(=O)COc1c(F)c(F)cc(F)c1F)n1cc([C@@](C)(NCc2ccc3ncccc3c2)C2CC2)nn1 (stereo partly shown)	BESM		72 h	> 10
O=C(Nc1cccc(C(=O)Nc2ccc3[nH]ncc3c2)c1)Nc1ccccc1F	KM12	ATP luminescence	72 h	48.3
CCCCC/C=C/C(=O)CCc1ccc(O)c(OC)c1	COR-L23	SRB		16.2

Structure (SMILES)	cell line	technique	time	IC50 [µM]
CCC(C(=O)COc1c(F)c(F)cc(F)c1F)n1cc([C@@](C)(NCc2ccc3ncccc3c2)C(C)C)nn1 (stereo partly shown)	BESM		72 h	> 10
COc1cc(Nc2nccc(-c3cnn4nc(OC)ccc34)n2)cc(C(F)(F)F)c1	NCI-H2110	ATP luminescence		0.63
O=C(Nc1ccccc1)Nc1cccc(C(=O)Nc2ccc3[nH]ncc3c2)c1	KM12	ATP luminescence	72 h	> 50
O=C1Nc2ccc(Br)cc2/C1=N/NC(=O)c1cc2ccccc2[nH]1	ZR75			21.9
Cc1[nH]c2ccccc2c1CCNCc1ccc(/C=C/C(=O)NO)cc1	A2780C/P	crystal violet	48 h	0.0088
CC1=CC(C)(C)N(Cc2ccccc2)c2ccc(O)cc21	Hep3B	MTT	72 h	5.2
COc1cc2c(Oc3ccc(NC(=O)C4(C(=O)Nc5ccc(F)cc5)CC4)cc3F)ccnc2cc1OCCCN1CCOCC1	Rh41		72 h	0.59
COc1cc(C2Oc3cc([C@H]4Oc5cc(O)cc(O)c5C(=O)[C@@H]4O)ccc3OC2CO)ccc1O (stereo partly shown)	Hep3B	CCK-8	72 h	7.21
COc1ccc2c(c1)/C(=N/NC(=O)c1cc3ccccc3[nH]1)C(=O)N2	ZR75			17.9
O=C(Nc1cccc(F)c1)Nc1cccc(C(=O)Nc2ccc3[nH]ncc3c2)c1	KM12	ATP luminescence	72 h	41.5
CCC(C(=O)COc1c(F)c(F)cc(F)c1F)n1cc([C@](C)(CC(C)C)NCc2ccc3ncccc3c2)nn1 (stereo partly shown)	BESM		72 h	> 10
CN1C(=O)/C(=N\NC(=O)c2cc3ccccc3[nH]2)c2cc(F)ccc21	ZR75			4.31
CC(C)C[C@H](NC(=O)[C@H](Cc1ccccc1)NC(=O)c1cnccn1)B(O)O	NCI-H2110	ATP luminescence		0.017
O=C(Nc1ccc2[nH]ncc2c1)c1cccc(NC(=S)Nc2ccc(F)cc2F)c1	KM12	ATP luminescence	72 h	30.6
CN1C(=O)/C(=N\NC(=O)c2cc3ccccc3[nH]2)c2cc(Br)ccc21	ZR75			1.01
